According to ChEMBL document CHEMBL1126270, “Synthesis of 3-[(2,3-dihydro-1,1,3-trioxo-1,2-benzisothiazol-2-yl)alkyl] 1,4-dihydropyridine-3,5-dicarboxylate derivatives as calcium channel modulators” (J Med Chem, 1992):

Assays:
[1] = species: Oryctolagus cuniculus; test: Blockade of calcium-evoked contractions evaluated in depolarized rabbit aortic strips; format: functional; conditions: Aorta
Summary of the method: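 Male New Zealand rabbit thoracic aorta, helicoidal strips, 2.5 g preload, Krebs–bicarbonate, 37 °C, 95% O2/5% CO2, pH 7.4. After 1 h equilibration, depolarized with 35 mM K+; 1.5 mM Ca2+ added 10 min later, repeated until reproducible. Compound at increasing concentrations from 20 min before and during Ca2+ addition; responses normalized to initial tension; IC50 by Finney method.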

[2] = species: Oryctolagus cuniculus; test: Maximum contractile force in rabbit aorta strips; format: functional
Summary of the method: (§1)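 Rabbit aortic strips, after equilibration in Ca2+-free Krebs, switched to buffer with 10 mM K+. Repeated 1.5 mM Ca2+ pulses until reproducible. Increasing compound concentrations each given 10 min before a further 1.5 mM Ca2+ pulse. Maximum contractile force (mg) taken as vasoconstrictor effect; data as mean ± SEM at 10^-6 M.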

[3] = species: Oryctolagus cuniculus; test: Compound was evaluated for contraction on Electrically driven Rabbit left atria. at 10e-6 M; format: functional
[4] = species: Oryctolagus cuniculus; test: Compound was tested in vitro for its effect on maximum contractile force in rabbit aorta strips; format: functional; summary of the method: as §1
[5] = species: Oryctolagus cuniculus; test: Compound was evaluated for contraction on Electrically driven Rabbit left atria. at 10e-7 M; format: functional
[6] = species: Rattus norvegicus; test: Compound evaluated for reducing diastolic blood pressure in normotensive rats.; format: functional, Artery
[7] = system: Rattus norvegicus; test: Effect (iv, 100 ug/kg) on diastolic blood pressure in anesthetized normotensive rat; format: functional, Artery
Summary of the method: (§2)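 Male Wistar rats, 290 ± 30 g, pentobarbitone anesthesia (70 mg/kg ip), tracheal cannulation. Carotid arterial pressure recorded, dosing via femoral vein. Bolus iv of 0.1 mg/kg in PEG-400 (0.1 mL/kg); effects recorded continuously for 15 min; peak rise in mmHg above basal.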

[8] = system: Rattus norvegicus; test: Effect (iv, 100 ug/kg) on systolic blood pressure in anesthetized normotensive rat; format: functional, Artery; summary of the method: as §2
[9] = species: Oryctolagus cuniculus; test: Compound was evaluated for contraction on Electrically driven Rabbit left atria. at 10e-8 M; format: functional
[10] = species: Rattus norvegicus; test: Compound evaluated for reducing diastolic blood pressure spontaneously hypertensive rats.; format: functional; conditions: Artery
Summary of the method: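 Male SHR (Okamoto strain, 290 ± 30 g) under sodium pentobarbitone anaesthesia (70 mg/kg ip) with tracheal cannulation. Arterial pressure recorded from the left carotid artery. Bolus iv via right femoral vein in PEG-400 (0.1 mL/kg), cumulative doses of 1, 3, 6, 10, 20 and 30 μg/kg, each followed for 15 min. ED25 for lowering diastolic pressure estimated.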

[11] = species: Rattus norvegicus; test: Duration of action in spontaneously hypertensive rats.; format: functional
Summary of the method: (§3)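 Anesthetized (pentobarbitone 70 mg/kg ip) Okamoto SHR, 290 ± 30 g; carotid pressure, femoral vein dosing. Cumulative increasing iv bolus doses of 1, 3, 6, 10, 20, 30 µg/kg in PEG-400 (0.1 mL/kg), each recorded 15 min; ED25 for lowering SBP and DBP and duration of hypotensive action estimated.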

[12] = species: Rattus norvegicus; test: Reducing systolic blood pressure in spontaneously hypertensive rats.; format: functional; conditions: Artery
Summary of the method: (§4)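 Conscious SHR trained 2 weeks, warmed at 31 ± 1 °C for 2 h; tail plethysmography SBP, mean of five readings; only rats above 170 mmHg used. After 24 h fasting, 20 mg/kg by gavage in 20% PEG-400/0.5% methylcellulose (10 mL/kg); SBP change read 1 h post-dose, n = 12.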

[13] = species: Oryctolagus cuniculus; test: Inhibition of electrically stimulated rabbit left atria contraction.; format: functional
Summary of the method: (§5)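 Rabbit left atria electrically driven (1 Hz, 10 ms, twice threshold voltage), equilibrated 1–1.5 h. Compounds added cumulatively (10^-10–10^-6 M), diluted from DMSO stocks into Krebs–Henseleit, final DMSO <0.1%. Isometric force recorded; IC50 from contractile force relative to initial control values, with 95% confidence limits.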

[14] = system: Rattus norvegicus; test: Systolic blood pressure after administration of a single oral dose (20 mg/kg); format: functional
Summary of the method: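 Conscious SHR trained for 2 weeks; systolic pressure by tail plethysmography after 2 h at 31 ± 1 °C, each reading the mean of five determinations. Only rats with basal >170 mmHg were used. After 24 h fasting, dosed by gavage in 20% PEG-400 in 0.5% aqueous methylcellulose (10 mL/kg). % change from basal at 1 h; mean ± SE, n = 12.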

[15] = species: Oryctolagus cuniculus; test: Recovery of the initial contraction of rabbit aortic strips, blocked at 10e-7 M concentration.; conditions: Aorta
[16] = target: T1, Voltage-dependent L-type calcium channel subunit alpha-1C (Oryctolagus cuniculus, UniProt P15381); test: Selectivity index was measured as the IC50 needed to depress the heart beat divided by IC50 needed to block [Ca2+] contractions in rabbit aortic strips; format: functional, tissue-based, Aorta
[17] = species: Oryctolagus cuniculus; test: Inhibition of electrically stimulated rabbit left atria contraction; format: functional; summary of the method: as §5
[18] = species: Oryctolagus cuniculus; test: Relative potency evaluated (relative potency = IC50 of compound / IC50 of nifedipine) in rabbit; format: functional
[19] = target: T1, Voltage-dependent L-type calcium channel subunit alpha-1C; conditions: rabbit, Aorta
[20] = target: T1, Voltage-dependent L-type calcium channel subunit alpha-1C; test: Blockade of calcium-evoked contractions in depolarized aortic strips; format: functional, tissue-based, Aorta
[21] = species: Oryctolagus cuniculus; test: Relative potency was evaluated. (relative potency = IC50 of compound / IC50 of nifedipine); format: functional
[22] = system: Rattus norvegicus; test: Systolic blood pressure after administration of a single oral dose (20 mg/kg) in spontaneously hypertensive rats.; format: functional; summary of the method: as §4
[23] = species: Rattus norvegicus; test: Compound evaluated for reducing diastolic blood pressure in spontaneously hypertensive rats.; format: functional; conditions: Artery; summary of the method: as §3
[24] = species: Rattus norvegicus; test: Compound evaluated for reducing diastolic blood pressure normotensive rats.; format: functional, Artery

T1 sequence (P15381 whole entry): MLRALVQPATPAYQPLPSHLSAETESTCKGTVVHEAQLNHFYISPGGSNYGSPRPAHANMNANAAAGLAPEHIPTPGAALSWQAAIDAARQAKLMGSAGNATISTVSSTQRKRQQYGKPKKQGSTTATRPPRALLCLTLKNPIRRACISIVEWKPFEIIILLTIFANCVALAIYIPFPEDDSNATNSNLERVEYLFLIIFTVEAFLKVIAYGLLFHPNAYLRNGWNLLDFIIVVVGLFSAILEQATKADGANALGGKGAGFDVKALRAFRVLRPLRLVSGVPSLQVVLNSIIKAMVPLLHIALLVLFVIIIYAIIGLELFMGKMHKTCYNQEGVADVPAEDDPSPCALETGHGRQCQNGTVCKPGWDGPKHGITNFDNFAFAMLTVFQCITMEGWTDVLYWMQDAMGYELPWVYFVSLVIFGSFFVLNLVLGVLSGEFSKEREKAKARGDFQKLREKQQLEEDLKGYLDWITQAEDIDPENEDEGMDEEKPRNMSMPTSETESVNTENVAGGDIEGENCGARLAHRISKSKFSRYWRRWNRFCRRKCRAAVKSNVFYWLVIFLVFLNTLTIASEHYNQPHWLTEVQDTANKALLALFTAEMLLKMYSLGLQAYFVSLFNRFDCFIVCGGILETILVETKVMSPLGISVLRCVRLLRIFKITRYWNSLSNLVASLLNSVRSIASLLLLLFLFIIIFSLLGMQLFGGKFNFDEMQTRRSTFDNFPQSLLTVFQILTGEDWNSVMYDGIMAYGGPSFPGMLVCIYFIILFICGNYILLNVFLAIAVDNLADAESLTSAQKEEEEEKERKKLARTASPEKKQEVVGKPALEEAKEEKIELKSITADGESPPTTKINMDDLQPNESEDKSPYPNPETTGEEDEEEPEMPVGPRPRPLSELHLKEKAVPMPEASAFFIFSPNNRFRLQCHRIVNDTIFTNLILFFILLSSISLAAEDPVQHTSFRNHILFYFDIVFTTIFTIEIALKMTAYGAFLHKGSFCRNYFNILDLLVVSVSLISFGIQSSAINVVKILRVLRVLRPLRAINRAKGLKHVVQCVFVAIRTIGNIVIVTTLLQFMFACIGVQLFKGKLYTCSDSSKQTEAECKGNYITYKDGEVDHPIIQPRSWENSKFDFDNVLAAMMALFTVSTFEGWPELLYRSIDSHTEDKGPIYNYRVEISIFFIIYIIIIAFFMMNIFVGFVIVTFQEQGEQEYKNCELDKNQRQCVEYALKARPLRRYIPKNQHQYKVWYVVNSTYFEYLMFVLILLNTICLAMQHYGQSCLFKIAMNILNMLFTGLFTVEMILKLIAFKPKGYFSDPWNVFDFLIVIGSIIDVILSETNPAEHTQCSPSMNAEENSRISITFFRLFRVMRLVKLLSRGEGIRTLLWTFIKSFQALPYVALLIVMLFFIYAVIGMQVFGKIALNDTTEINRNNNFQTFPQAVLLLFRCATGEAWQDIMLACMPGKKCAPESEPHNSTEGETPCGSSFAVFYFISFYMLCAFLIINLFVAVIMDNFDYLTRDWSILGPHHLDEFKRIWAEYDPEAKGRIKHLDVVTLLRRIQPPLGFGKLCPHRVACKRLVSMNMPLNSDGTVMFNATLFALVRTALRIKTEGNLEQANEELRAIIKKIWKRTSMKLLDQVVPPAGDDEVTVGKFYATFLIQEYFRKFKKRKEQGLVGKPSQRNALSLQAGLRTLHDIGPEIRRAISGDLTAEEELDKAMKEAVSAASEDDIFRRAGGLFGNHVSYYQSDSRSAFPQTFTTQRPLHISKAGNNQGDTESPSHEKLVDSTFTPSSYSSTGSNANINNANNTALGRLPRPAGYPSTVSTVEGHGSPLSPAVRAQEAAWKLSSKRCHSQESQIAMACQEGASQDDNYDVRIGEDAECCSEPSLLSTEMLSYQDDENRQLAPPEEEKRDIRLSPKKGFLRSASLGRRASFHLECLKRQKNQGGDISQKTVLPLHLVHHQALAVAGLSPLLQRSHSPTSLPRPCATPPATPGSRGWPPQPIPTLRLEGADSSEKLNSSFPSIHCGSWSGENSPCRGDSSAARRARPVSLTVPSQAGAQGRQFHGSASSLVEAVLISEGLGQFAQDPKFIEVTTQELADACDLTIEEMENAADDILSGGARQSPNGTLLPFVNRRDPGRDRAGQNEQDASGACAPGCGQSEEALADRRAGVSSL

For `CC1=NC(C)=C(C(=O)OCCN2C(=O)c3ccccc3S2(=O)=O)C(c2cccc([N+](=O)[O-])c2)/C1=C(\O)OCC1CCCCO1` (configuration not stated), the IC50 [1] was > 1000 nM, the Max contractile force [2] was 1940 mg and the Contraction [3] was 141.2%. It also gave a Max contractile activity [4] of 1940 mg, a Contraction [5] of 129.6% and a DBP change [6] of 40%. For the same compound, the DBP [7] was 40, the SBP [8] was 58.1 and the Contraction [9] was 114%.

Work on `COC(=O)C1=C(C)NC(C)=C(C(=O)OC)C1c1ccccc1[N+](=O)[O-]` [NIFEDIPINE] yielded an ED25 [10] of 0.031 mg/kg, a Duration [11] of 3 min and an ED25 [12] of 0.033 mg/kg. It also gave an IC50 [13] of 113 nM, an SBP change [14] of 35% and a Recovery [15] of 71.6%.

`CC1=NC(C)=C(C(=O)OCCCN2C(=O)c3ccccc3S2(=O)=O)C(c2ccccc2C(F)(F)F)/C1=C(\O)OCC1CCCCO1` (configuration not stated) gave an IC50 [1] of 1.4 nM, a Selectivity index [16] of 121 and an IC50 [17] of 168 nM. The Recovery [15] was 5% and the Relative potency [18] was 2.1.

For `CC1=NC(C)=C(C(=O)OCCN2C(=O)c3ccccc3S2(=O)=O)C(c2ccccc2[N+](=O)[O-])/C1=C(\O)OCC1CCCCO1` (configuration not stated), the IC50 [1] was > 1000 nM and the Max contractile force [2] was 990 mg.

Work on `CCO/C(O)=C1\C(C)=NC(C)=C(C(=O)OCCN2C(=O)c3ccccc3S2(=O)=O)C1c1ccccc1C(F)(F)F` (configuration not stated) yielded an IC50 [1] of 0.5 nM, a Selectivity index [16] of 152 and an IC50 [17] of 74.4 nM. It also gave a Recovery [15] of 14.5% and a Relative potency [18] of 5.8.

In the case of `CC1=NC(C)=C(C(=O)OCCN2C(=O)c3ccccc3S2(=O)=O)C(c2ccccc2Cl)/C1=C(\O)OCC1CCCCO1` (configuration not stated), the IC50 [1] is reported as 348 nM, the Max contractile force [2] is reported as 510 mg and the Relative potency [18] is reported as <0.1.

With `CO/C(O)=C1\C(C)=NC(C)=C(C(=O)OCCN2C(=O)c3ccccc3S2(=O)=O)C1c1ccccc1Cl` (configuration not stated) the IC50 [1] was > 1000 nM and the Max contractile force [2] was 610 mg.

`CC1=NC(C)=C(C(=O)OCN2C(=O)c3ccccc3S2(=O)=O)C(c2cccc([N+](=O)[O-])c2)/C1=C(\O)OCC1CCCO1` (configuration not stated) gave a T1/2 [19] of 9.6 min, an IC50 [20] of 25.1 nM and a Relative potency [21] of 0.1. For the same compound, the Recovery [15] was 27.2%.

`CC1=NC(C)=C(C(=O)OCCN2C(=O)c3ccccc3S2(=O)=O)C(c2ccccc2C(F)(F)F)/C1=C(\O)OC(C)C` (configuration not stated) was tested, and the IC50 [1] was 1 nM, the Selectivity index [16] was 103 and the SBP change [22] was 37%. The Duration [11] was >15 min, the ED25 [12] was 0.009 mg/kg and the IC50 [13] was 102 nM. The Recovery [15] was 0.5%, the ED25 [23] was 0.008 mg/kg and the Relative potency [18] was 2.5.

Work on `CC1=NC(C)=C(C(=O)OCN2C(=O)c3ccccc3S2(=O)=O)C(c2ccccc2[N+](=O)[O-])/C1=C(\O)OCC1CCCO1` (configuration not stated) yielded a T1/2 [19] of 8.7 min, an IC50 [20] of 38 nM and a Relative potency [21] of 0.1. For the same compound, the IC50 [13] was 286 nM and the Recovery [15] was 44.5%.

With `COC(=O)C1=C(C)NC(C)=C([N+](=O)[O-])C1c1ccccc1C(F)(F)F` (configuration not stated) the DBP change [24] was 53.3%, the Max contractile force [2] was 2570 mg and the Contraction [3] was 471.4%. The Contraction [5] was 232.2%, the DBP [7] was 53.3 and the SBP [8] was 100. It also gave a Contraction [9] of 97.8%.
